Measurements as given in PubChem BioAssay AID504392 (Broad Institute, 2011).
Calls of active or inactive are those of the source.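 The calls were made as follows: active = fitted curve rising past 10% caspase activation at or below the top valid dose; inactive = activity opposite to the expected rise, or the rest.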

Experiment: caspase activation in wild-type MEFs, dose response, counter-screen for Bcl2-A1 inhibitor project, cell-based, wild-type MEF, caspase luminescence, dry powder, set 2 (AID 504392)
Settings: CaspaseGlo luminescence, 3 h; series mostly up to 35 µM
How it was run: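 Assay system: wild-type mouse embryonic fibroblasts, not A1–BIM primed. Buffer or medium: RPMI-1640 growth medium with 10% FBS. Timing: 3 h compound at 37 °C, 1 h reagent at RT. Signal: luminescence with CaspaseGlo caspase reagent. Read-out: caspase activation.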

Question: For `C/C1=C/C(=O)O[C@@H]2C[C@@H](CC[C@H](C)/C=C\CC1)O[C@@](O)(C1CSC(=O)N1)C2` (stereo partly specified), which outcome is on record?
Answer: The outcome was “inactive”.
